Results from different studies.
Compare with care: the assays were run in different laboratories.
MAL12: Alpha-glucosidase MAL12 (MAL12, Saccharomyces cerevisiae S288c, UniProt P53341)
rep main protease: Replicase polyprotein 1ab, main protease (rep, Severe acute respiratory syndrome coronavirus 2, UniProt P0DTD1)
ADRA1A: Alpha-1A adrenergic receptor (ADRA1A, Homo sapiens, UniProt P35348)
HRH2: Histamine H2 receptor (HRH2, Homo sapiens, UniProt P25021)

| SMILES | target | test | conditions | endpoint | result |
| --- | --- | --- | --- | --- | --- |
| [2H]c1c([2H])c([C@]2([2H])CCCN2C(=O)C(C)(C)Oc2ccc3cn[nH]c3c2)c([2H])c([2H])c1C([2H])([2H])[2H] | Focal adhesion kinase 1 (PTK2, Homo sapiens, UniProt Q05397) | binding, competition with immobilised ligand | 1 µM | remaining binding | 75% |
| CCc1ccc(N2C(=O)/C(=C3/C(=O)N(C)c4ccc(Cl)cc43)NC2=S)cc1 | MAL12 | enzyme activity, inhibitor, absorbance | 200 µM | inhibition | 62.1% |
| O=c1c(O)c(-c2cc(O)c(O)c(O)c2)oc2cc(O)cc(O)c12 | rep main protease | enzyme activity, inhibitor | 100 µM | inhibition | 100% |
| C[C@H]1O[C@H](O[C@H]2[C@H](O)[C@@H](O)[C@@H](O[C@H]3[C@H](O)[C@@H](O)C(O)O[C@@H]3CO)O[C@@H]2CO)[C@H](O)[C@@H](O)[C@@H]1N[C@H]1C=C(CO)[C@@H](O)[C@H](O)[C@H]1O (stereo partly shown) | MAL12 | enzyme activity, inhibitor, absorbance | 774.5 µM | inhibition | 63.9% |
| CC(C)CC(=O)OC[C@H]1O[C@@](C#N)(c2ccc3c(N)ncnn23)[C@H](O)[C@@H]1O | ADRA1A | cell-free assay | 20 µM | inhibition | 3% |
| COc1cc(O)c2c(=O)c(OC)c(-c3ccc(OC)c(OC)c3)oc2c1 | rep main protease | enzyme activity, inhibitor | 10 µM | inhibition | 5.84% |
| O=c1c(O)c(-c2ccc(O)cc2)oc2c(O)c(O)cc(O)c12 | rep main protease | enzyme activity, inhibitor |  | kinact | 0.000152 s⁻¹ |
| COc1cc2c3c(c1OC)-c1c(cccc1OC)CC3N(C)CC2 (racemic) | ADRA1A | ligand displacement, radioligand | 10 µM | inhibition | 65% |
| CN1C(=S)N(c2ccccc2)C(=O)/C1=C1/C(=O)N(C)c2ccc(Cl)cc21 | MAL12 | enzyme activity, inhibitor, absorbance | 200 µM | inhibition | 54.2% |
| c1cncc([C@@H]2CCCN2)c1 | HRH2 | ligand displacement | 50 µM | inhibition | -6.37% |
| COc1ccc(-c2cc(=O)c3c(O)cc(OC)cc3o2)cc1 | rep main protease | enzyme activity, inhibitor | 100 µM | inhibition | 10.6% |
| CN1CCC[C@H]1c1cccnc1 | HRH2 | ligand displacement | 50 µM | inhibition | 3.47% |
| O=C(O)c1cc(O)c(O)c(O)c1 | rep main protease | enzyme activity, inhibitor |  | kinact | 0.00079 s⁻¹ |
| COc1cc2c(cc1OC)-c1c(OC)c(OC)cc3c1[C@H](C2)N(C)CC3 | ADRA1A | ligand displacement, radioligand | 10 µM | inhibition | 82% |
| O=C(O[C@@H]1Cc2c(O)cc(O)cc2O[C@@H]1c1ccc(O)c(O)c1)c1cc(O)c(O)c(O)c1 | rep main protease | enzyme activity, inhibitor |  | kinact/KI | 9.76 M⁻¹ s⁻¹ |
| CN1C(=O)/C(=N\Nc2ncc(-c3cc4ccccc4oc3=O)s2)c2cc(Cl)ccc21 | MAL12 | enzyme activity, inhibitor, absorbance | 100 µM | inhibition | 48.3% |
